ADAM10 inh – ADAM10 inhibition, QFRET primary screen; O14672; inhibition, % at 7 µM; recombinant ADAM10, EDANS/DABCYL FRET peptide cleavage, 3 h; 0.62% of 370,000 active;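 active = inhibition above a per-campaign cutoff equal to the mean of compounds falling between control-based bounds plus 3 SD, cut at about 20% in these data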
TbMetRS inhib – blocks T. brucei methionyl-tRNA synthetase activity | inhibition, % at 11.9 µM | purified T. brucei MetRS, ATP depletion, Kinase-Glo luminescence | 0.4% of 360,000 active;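 active = inhibition above a per-plate cutoff of the control wells' mean inhibition plus 3 SD, cut at about 5.5% in these data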
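Assay system: T. brucei methionyl-tRNA synthetase, purified | Medium: HEPES buffer with MgCl2, KCl, DTT, spermine, BSA, pyrophosphatase | Compound: 11.9 µM single point | Incubation: 15 min enzyme-compound preincubation, 2 h reaction, 10 min detection, 25 °C | Measured by: Kinase-Glo luciferase luminescence reporting remaining unconsumed ATP | Measure: % inhibition normalized to control-well medians | Replication: Singlicate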
ADAM17 inh – inhibits human ADAM17 | P78536 | recombinant ADAM17, EDANS/DABCYL FRET peptide cleavage | inhibition, % at 6.95 µM | 0.83% of 370,000 active;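 active = inhibition above the mean of compounds lying between control limits plus 3 SD, set per campaign, cut at about 8.5% in these data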
PLC-gamma1 inh – PLC-gamma1 (human) inhibition, primary screen; 0.84% of 370,000 active; purified PLC-gamma1, fluorogenic substrate, fluorescence; inhibition, % at 12.2 µM; in the data active = inhibition above about 9.5%
PLCb3 inh – blocks human PLC-beta3 enzyme activity | Q01970 | Purified PLC-beta3, fluorogenic substrate, fluorescence | inhibition, % at 12.2 µM | 0.18% of 370,000 active | AID 720704; in the data active = inhibition above about 11%
Target sequence (Q01970 whole entry, looked up): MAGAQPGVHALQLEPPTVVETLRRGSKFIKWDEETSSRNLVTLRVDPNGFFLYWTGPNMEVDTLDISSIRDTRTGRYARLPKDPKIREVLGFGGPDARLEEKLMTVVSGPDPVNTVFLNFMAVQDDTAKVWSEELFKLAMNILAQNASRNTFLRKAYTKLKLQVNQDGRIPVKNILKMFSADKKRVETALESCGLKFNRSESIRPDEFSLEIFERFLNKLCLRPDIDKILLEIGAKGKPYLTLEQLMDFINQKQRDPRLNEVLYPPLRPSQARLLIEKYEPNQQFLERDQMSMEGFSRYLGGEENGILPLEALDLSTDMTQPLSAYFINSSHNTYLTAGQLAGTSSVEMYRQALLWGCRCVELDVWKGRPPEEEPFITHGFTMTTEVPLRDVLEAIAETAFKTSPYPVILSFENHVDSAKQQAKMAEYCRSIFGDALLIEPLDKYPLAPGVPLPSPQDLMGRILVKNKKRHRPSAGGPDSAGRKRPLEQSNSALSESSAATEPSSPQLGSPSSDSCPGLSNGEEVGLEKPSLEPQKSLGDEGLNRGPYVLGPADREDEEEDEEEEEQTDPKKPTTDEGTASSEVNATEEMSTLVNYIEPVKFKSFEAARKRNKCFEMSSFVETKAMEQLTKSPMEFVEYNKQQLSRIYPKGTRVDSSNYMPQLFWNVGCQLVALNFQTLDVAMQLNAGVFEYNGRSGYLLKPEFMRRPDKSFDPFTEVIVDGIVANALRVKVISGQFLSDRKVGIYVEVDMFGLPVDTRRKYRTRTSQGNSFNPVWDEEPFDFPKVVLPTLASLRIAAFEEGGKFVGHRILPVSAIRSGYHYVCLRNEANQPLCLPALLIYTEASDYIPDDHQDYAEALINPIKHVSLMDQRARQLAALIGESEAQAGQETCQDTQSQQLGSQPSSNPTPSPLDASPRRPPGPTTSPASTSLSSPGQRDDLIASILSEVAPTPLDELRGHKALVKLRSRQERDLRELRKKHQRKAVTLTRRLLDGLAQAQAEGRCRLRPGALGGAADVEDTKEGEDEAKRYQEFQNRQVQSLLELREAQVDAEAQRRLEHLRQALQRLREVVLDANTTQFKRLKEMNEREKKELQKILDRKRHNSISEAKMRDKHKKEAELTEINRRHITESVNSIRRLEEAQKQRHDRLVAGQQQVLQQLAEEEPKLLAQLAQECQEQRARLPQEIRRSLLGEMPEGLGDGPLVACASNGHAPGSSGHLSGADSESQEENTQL
Tb MetRS conf – Trypanosoma brucei MetRS inhibition confirmed; shares compounds with TbMetRS inhib; T. brucei MetRS enzyme, luminescence (ATP depletion); inhibition, % at 11.9 µM; 93% of 1,400 active; in the data active = inhibition above about 7%
Jurkat cytotox – kills Jurkat cells in T. brucei MetRS counterscreen; shares compounds with TbMetRS inhib; Jurkat cells viability, ATP luminescence; inhibition, % at 8.3 µM; 12% of 1,400 active; in the data active = inhibition above about 15%
TbMetRS FP orth – T. brucei MetRS inhibition, orthogonal assay | shares compounds with TbMetRS inhib | purified T. brucei MetRS, fluorescence polarization | inhibition, % at 11.9 µM | 44% of 1,400 active; in the data active = inhibition above about 17%
Large screens that a line does not name were inactive (follow-up assays come after a bar, where shown). A selection: hits, their analogues and other compounds. The true share with any hit is near 2.3%.

N#Cc1nc(COc2ccc(Br)cc2)oc1NCCCn1ccnc1	TbMetRS inhib 29.9 | Tb MetRS conf 53.2 | Jurkat cytotox inactive | TbMetRS FP orth 31.0
CCN(CC)C(=O)c1ccc(Oc2ccc([N+](=O)[O-])cc2Cl)cc1	TbMetRS inhib 5.9 | Tb MetRS conf 13.4 | Jurkat cytotox inactive | TbMetRS FP orth inactive
Oc1ccc(C[C@@H](CN2CCCC2CN2C(=S)NC[C@@H]2Cc2ccccc2)N2C[C@H](Cc3ccccc3)N(CC3CCCCC3)C2=S)cc1 (some centres not stated)	none
COc1ccc(/C=N/NC(=O)C(=O)N2CCCCCC2)cc1O	none
CCNC(=O)COc1ccc(CC)cc1	none
NC(=O)c1c(/N=C/c2cccs2)sc2c1CCCC2	none
Cc1nn(-c2ccccc2)c2sc(C(=O)NCCc3ccc(Cl)cc3)cc12	none (no result: TbMetRS inhib)
Cc1ccc(N(CC(=O)Nc2cccc(Cl)c2C)S(C)(=O)=O)cc1	none
CC(=O)c1cccc(NC(=O)Cc2cccs2)c1	none
CC(C)=CCC/C(C)=C/CN(CC(C)O)CC(C)O (configuration not stated)	none
COc1cc(C2(C)SCCCS2)cc(OC)c1OC	none
O=C(NCc1nc2ccccc2[nH]1)C1=C[C@H](c2ccc3c(c2)OCO3)C[C@H](OCc2ccc(CO)cc2)O1	TbMetRS inhib 54 | Tb MetRS conf 90 | Jurkat cytotox inactive | TbMetRS FP orth 60
Nc1cc(Oc2ccc(Cl)cc2Cl)nc(N)n1	TbMetRS inhib 22 | Tb MetRS conf 31 | Jurkat cytotox inactive | TbMetRS FP orth 24
O=C(NCc1nc2ccccc2[nH]1)C1=C[C@@H](c2ccc(C(F)(F)F)cc2)C[C@@H](OCc2ccc(CO)cc2)O1	TbMetRS inhib 37 | Tb MetRS conf 79 | Jurkat cytotox inactive | TbMetRS FP orth 49
COc1ccc(Br)cc1CSC(=N)N	TbMetRS inhib 11.1 | Tb MetRS conf inactive | Jurkat cytotox inactive | TbMetRS FP orth inactive
Cc1ccc(NC(=O)N2CCCC2C(=O)NCc2cccs2)cc1 (configuration not stated)	none
O=C(Cn1nc(C(F)(F)F)c2c1CCCCC2)N1CCOCC1	none
O=C1CC(c2nc3ccccc3[nH]2)CN1c1cccc(C(F)(F)F)c1 (configuration not stated)	TbMetRS inhib 20.8 | Tb MetRS conf 26.8 | Jurkat cytotox inactive | TbMetRS FP orth inactive
CCOc1cccc(C(=O)Nc2ccc3ccccc3c2)c1	none
NC(Cc1ccc(C(F)(F)F)cc1)c1csc(NC(=O)Nc2ccccc2)n1 (configuration not stated)	TbMetRS inhib 77 | Tb MetRS conf 96 | Jurkat cytotox inactive | TbMetRS FP orth 90
NC(=O)c1ccc(NC(=O)COC(=O)CCN=C2NS(=O)(=O)c3ccccc32)cc1	none
O=C(Nc1c(-c2ccc3c(c2)OCO3)[nH][nH]c1=O)c1ccccc1	none
Cc1cc(C(=O)NNC(=S)NC2CCCCC2)cs1	none
Clc1ccc2nc(C3CCN(Cc4nnnn4C4CCCCC4)CC3)[nH]c2c1	TbMetRS inhib 69 | Tb MetRS conf 81 | Jurkat cytotox inactive | TbMetRS FP orth 56
Cc1ccc(NC(CC(=O)c2ccccc2)c2ccc(F)cc2)cc1 (configuration not stated)	none
Cc1cccc(NC(=S)NCc2ccco2)c1C	none
CCN(CC)c1ccc(/C=N/NC(=O)Cc2nnc(NC(=O)Nc3ccccc3)s2)cc1	TbMetRS inhib 8.4 | Tb MetRS conf 9.2 | Jurkat cytotox inactive | TbMetRS FP orth inactive
NC(=S)Nc1cccc(-c2n[nH]c(=S)o2)c1	TbMetRS inhib 13.6 | Tb MetRS conf 35.4 | Jurkat cytotox inactive | TbMetRS FP orth 16.8
CCc1cccc(NC(=O)Cn2c(=O)oc3cc(S(=O)(=O)N4CCOCC4)ccc32)c1	TbMetRS inhib 7.0 | Tb MetRS conf 11.8 | Jurkat cytotox inactive | TbMetRS FP orth inactive
O=C(NCc1ccc2c(c1)OCO2)c1ccc(COc2cc(Cl)ccc2Cl)o1	TbMetRS inhib 8.1 | Tb MetRS conf 15 | Jurkat cytotox inactive | TbMetRS FP orth inactive
C/C(=N\NC(=O)Cc1ccccc1)c1ccc(Cl)s1	none
CCCCc1c(-c2ccccc2OC)ncn1Cc1cccc(F)c1F	none (no result: TbMetRS inhib)
O=C(CSc1nc2ccccc2[nH]1)NCc1ccc(F)cc1	TbMetRS inhib 7.7 | Tb MetRS conf 13.1 | Jurkat cytotox inactive | TbMetRS FP orth inactive
COc1cccc(NC(=O)C2CCN(S(=O)(=O)c3ccc4c(c3)C(C)(C)C(=O)N4C)CC2)c1	none
NC(Cc1ccc(Cl)cc1)c1csc(NC(=O)Nc2ccccc2)n1 (configuration not stated)	TbMetRS inhib 61 | Tb MetRS conf 87 | Jurkat cytotox inactive | TbMetRS FP orth 85
Oc1ccc(Cl)cc1CNc1cnc2ccccc2c1	TbMetRS inhib 13 | Tb MetRS conf 14 | Jurkat cytotox 30 | TbMetRS FP orth inactive
CCc1ccc(NC(=O)Cn2c(=O)oc3cc(S(=O)(=O)N4CCOCC4)ccc32)cc1	TbMetRS inhib 14.6 | Tb MetRS conf 11.7 | Jurkat cytotox inactive | TbMetRS FP orth inactive
COc1ccc(N2C(=O)c3ccccc3C2O)cc1 (configuration not stated)	none
O=C(Nc1cccnc1)c1ccc(COc2cc(Cl)ccc2Cl)o1	TbMetRS inhib 6.8 | Tb MetRS conf 15 | Jurkat cytotox inactive | TbMetRS FP orth 18
c1ccc(CCCNc2ncnc3nc[nH]c23)cc1	none
COc1ccc2[nH]cc(C(=O)CN3CCN(C(=O)c4ccco4)CC3)c2c1	TbMetRS inhib 6.4 | Tb MetRS conf inactive | Jurkat cytotox inactive | TbMetRS FP orth inactive
CN1CCN(c2nc3c(c(=O)[nH]c(=O)n3C)n2CCOc2ccccc2)CC1	none
CCOC(=O)C(=NC1CCS(=O)(=O)C1)NNc1ccc(Br)cc1 (configuration not stated)	TbMetRS inhib 15 | Tb MetRS conf 46 | Jurkat cytotox inactive | TbMetRS FP orth inactive
COc1ccc(Cl)cc1N1CC(c2nc3ccccc3[nH]2)CC1=O (configuration not stated)	TbMetRS inhib 5.7 | Tb MetRS conf 10.1 | Jurkat cytotox inactive | TbMetRS FP orth inactive
CS(=O)(=O)N(CC(=O)N1CCCC1)C1CCCCC1	none

Source: PubChem BioAssay (The Scripps Research Institute Molecular Screening Center)
